Reference: ChEMBL document CHEMBL1944580, “Synthesis of novel sulfonamide-1,2,4-triazoles, 1,3,4-thiadiazoles and 1,3,4-oxadiazoles, as potential antibacterial and antifungal agents. Biological evaluation and conformational analysis studies” (2012)
≈ marks a conversion by molar mass, not a printed value.

Columns and labels:
[1] = system: Talaromyces funiculosus; experiment: Antifungal activity against Penicillium funiculosum ATCC 36839 after 72 hrs by serial dilution method; type: functional; conditions: ATCC 36839, 72 h
How it was run: (§1)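 Modified microdilution MIC. Spores were washed from malt agar cultures with sterile 0.85% saline containing 0.1% Tween 80 and adjusted to about 1.0 × 10^5 per 100 µl well in malt broth. Compounds were dissolved in DMSO (1 mg/ml). Plates incubated 72 h at 28 °C. MIC is the lowest concentration with no visible growth under a binocular microscope. Bifonazole and ketoconazole were the references.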

[2] = system: Enterobacter cloacae; experiment: Antibacterial activity against Enterobacter cloacae human isolate after 24 hrs by micro dilution method; type: functional
How it was run: (§2)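 Microdilution MIC in 96-well plates. Bacterial suspensions adjusted in sterile saline to 1.0 × 10^5 CFU/ml, giving 1.0 × 10^4 cfu per well in LB broth. Compounds tested at up to 1 mg/ml. Plates incubated 24 h. MIC taken as the lowest concentration with no visible growth under a binocular microscope. OD at 655 nm was also read against a blank and the positive control. Streptomycin and ampicillin were the positive controls.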

[3] = system: Penicillium ochrochloron; experiment: Antifungal activity against Penicillium ochrochloron ATCC 9112 after 72 hrs by serial dilution method; type: functional; conditions: ATCC 9112, 72 h; how it was run: as §1
[4] = system: Trichoderma viride; experiment: Antifungal activity against Trichoderma viride IAM 5061 after 72 hrs by serial dilution method; type: functional; conditions: IAM 5061, 72 h; how it was run: as §1
[5] = system: Fulvia fulva; experiment: Antifungal activity against Fulvia fulva after 72 hrs by serial dilution method; type: functional; how it was run: as §1
[6] = system: Pseudomonas aeruginosa; experiment: Antibacterial activity against Pseudomonas aeruginosa ATCC 27853 treated for 24 hrs followed by sub-cultivated for 72 hrs by micro dilution method; type: functional
How it was run: (§3)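 2 µl from each well was serially subcultured into 100 µl fresh broth per well and incubated a further 72 h. MBC is the lowest concentration with no visible growth, taken as 99.5% killing of the original inoculum. Streptomycin and ampicillin were the positive controls.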

[7] = system: Aspergillus niger; experiment: Antifungal activity against Aspergillus niger ATCC 6275 treated for 72 hrs followed by sub-cultivated for 5 days by serial dilution method; type: functional
How it was run: (§4)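 MFC obtained after the 72 h, 28 °C malt-broth microdilution (spore inoculum about 1.0 × 10^5 per well, compounds from 1 mg/ml DMSO). 2 µl was serially subcultured into 100 µl broth per well and incubated a further 5 days at 28 °C. MFC is the lowest concentration with no visible growth, taken as 99.5% killing of the original inoculum.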

[8] = system: Escherichia coli; experiment: Antibacterial activity against Escherichia coli ATCC 35210 after 24 hrs by micro dilution method; type: functional; conditions: ATCC 35210, 24 h; how it was run: as §2
[9] = system: Micrococcus flavus; experiment: Antibacterial activity against Micrococcus flavus ATCC 10240 treated for 24 hrs followed by sub-cultivated for 72 hrs by micro dilution method; type: functional; how it was run: as §3
[10] = system: Bacillus cereus; experiment: Antibacterial activity against Bacillus cereus clinical isolate after 24 hrs by micro dilution method; type: functional; how it was run: as §2
[11] = system: Penicillium ochrochloron; experiment: Antifungal activity against Penicillium ochrochloron ATCC 9112 treated for 72 hrs followed by sub-cultivated for 5 days by serial dilution method; type: functional; how it was run: as §4
[12] = system: Pseudomonas aeruginosa; experiment: Antibacterial activity against Pseudomonas aeruginosa ATCC 27853 after 24 hrs by micro dilution method; type: functional; conditions: ATCC 27853, 24 h; how it was run: as §2
[13] = system: Fulvia fulva; experiment: Antifungal activity against Fulvia fulva treated for 72 hrs followed by sub-cultivated for 5 days by serial dilution method; type: functional; how it was run: as §4
[14] = system: Trichoderma viride; experiment: Antifungal activity against Trichoderma viride IAM 5061 treated for 72 hrs followed by sub-cultivated for 5 days by serial dilution method; type: functional; how it was run: as §4
[15] = system: Salmonella typhimurium; experiment: Antibacterial activity against Salmonella Typhimurium ATCC 13311 after 24 hrs by micro dilution method; type: functional, Salmonella enterica subsp. enterica serovar Typhimurium; conditions: Salmonella enterica, ATCC 13311, 24 h; how it was run: as §2
[16] = system: Talaromyces funiculosus; experiment: Antifungal activity against Penicillium funiculosum ATCC 36839 treated for 72 hrs followed by sub-cultivated for 5 days by serial dilution method; type: functional; how it was run: as §4
[17] = system: Aspergillus versicolor; experiment: Antifungal activity against Aspergillus versicolor ATCC 11730 after 72 hrs by serial dilution method; type: functional; conditions: ATCC 11730, 72 h; how it was run: as §1
[18] = system: Aspergillus flavus; experiment: Antifungal activity against Aspergillus flavus ATCC 9643 treated for 72 hrs followed by sub-cultivated for 5 days by serial dilution method; type: functional; how it was run: as §4
[19] = system: Aspergillus fumigatus; experiment: Antifungal activity against Aspergillus fumigatus human isolate after 72 hrs by serial dilution method; type: functional; how it was run: as §1
[20] = system: Escherichia coli; experiment: Antibacterial activity against Escherichia coli ATCC 35210 treated for 24 hrs followed by sub-cultivated for 72 hrs by micro dilution method; type: functional; how it was run: as §3
[21] = system: Staphylococcus aureus; experiment: Antibacterial activity against Staphylococcus aureus ATCC 6538 treated for 24 hrs followed by sub-cultivated for 72 hrs by micro dilution method; type: functional; how it was run: as §3
[22] = system: Aspergillus versicolor; experiment: Antifungal activity against Aspergillus versicolor ATCC 11730 treated for 72 hrs followed by sub-cultivated for 5 days by serial dilution method; type: functional; how it was run: as §4
[23] = system: Aspergillus flavus; experiment: Antifungal activity against Aspergillus flavus ATCC 9643 after 72 hrs by serial dilution method; type: functional; conditions: ATCC 9643, 72 h; how it was run: as §1
[24] = system: Bacillus cereus; experiment: Antibacterial activity against Bacillus cereus clinical isolate treated for 24 hrs followed by sub-cultivated for 72 hrs by micro dilution method; type: functional; how it was run: as §3
[25] = system: Listeria monocytogenes; experiment: Antibacterial activity against Listeria monocytogenes NCTC 7973 treated for 24 hrs followed by sub-cultivated for 72 hrs by micro dilution method; type: functional; how it was run: as §3
[26] = system: Micrococcus flavus; experiment: Antibacterial activity against Micrococcus flavus ATCC 10240 after 24 hrs by micro dilution method; type: functional; conditions: ATCC 10240, 24 h; how it was run: as §2
[27] = system: Enterobacter cloacae; experiment: Antibacterial activity against Enterobacter cloacae human isolate treated for 24 hrs followed by sub-cultivated for 72 hrs by micro dilution method; type: functional; how it was run: as §3
[28] = system: Aspergillus niger; experiment: Antifungal activity against Aspergillus niger ATCC 6275 after 72 hrs by serial dilution method; type: functional; conditions: ATCC 6275, 72 h; how it was run: as §1
[29] = system: Listeria monocytogenes; experiment: Antibacterial activity against Listeria monocytogenes NCTC 7973 after 24 hrs by micro dilution method; type: functional; conditions: NCTC 7973, 24 h; how it was run: as §2
[30] = system: Aspergillus fumigatus; experiment: Antifungal activity against Aspergillus fumigatus human isolate treated for 72 hrs followed by sub-cultivated for 5 days by serial dilution method; type: functional; how it was run: as §4
[31] = system: Salmonella typhimurium; experiment: Antibacterial activity against Salmonella Typhimurium ATCC 13311 treated for 24 hrs followed by sub-cultivated for 72 hrs by micro dilution method; type: functional, Salmonella enterica subsp. enterica serovar Typhimurium; conditions: Salmonella enterica; how it was run: as §3
[32] = system: Staphylococcus aureus; experiment: Antibacterial activity against Staphylococcus aureus ATCC 6538 after 24 hrs by micro dilution method; type: functional; conditions: ATCC 6538, 24 h; how it was run: as §2

CCCNc1nnc(Cc2cc(OC)c(OC)cc2S(=O)(=O)N(C)C)o1
MIC [1]: 260 µM (≈ 100 µg/mL)
MIC [2]: 630 µM (≈ 242 µg/mL)
MIC [3]: 130 µM (≈ 50 µg/mL)
MIC [4]: 70 µM (≈ 26.9 µg/mL)
MIC [5]: 130 µM (≈ 50 µg/mL)
MBC [6]: 260 µM (≈ 100 µg/mL)
MFC [7]: 390 µM (≈ 150 µg/mL)
MIC [8]: 630 µM (≈ 242 µg/mL)
MBC [9]: 260 µM (≈ 100 µg/mL)
MIC [10]: 260 µM (≈ 100 µg/mL)
MFC [11]: 260 µM (≈ 100 µg/mL)
MIC [12]: 260 µM (≈ 100 µg/mL)
MFC [13]: 260 µM (≈ 100 µg/mL)
MFC [14]: 130 µM (≈ 50 µg/mL)
MIC [15]: 130 µM (≈ 50 µg/mL)
MFC [16]: 780 µM (≈ 300 µg/mL)
MIC [17]: 260 µM (≈ 100 µg/mL)
MFC [18]: 390 µM (≈ 150 µg/mL)
MIC [19]: 130 µM (≈ 50 µg/mL)
MBC [20]: 630 µM (≈ 242 µg/mL)
MBC [21]: 260 µM (≈ 100 µg/mL)
MFC [22]: 390 µM (≈ 150 µg/mL)
MIC [23]: 130 µM (≈ 50 µg/mL)
MBC [24]: 260 µM (≈ 100 µg/mL)
MBC [25]: 260 µM (≈ 100 µg/mL)
MIC [26]: 130 µM (≈ 50 µg/mL)
MBC [27]: 750 µM (≈ 288 µg/mL)
MIC [28]: 130 µM (≈ 50 µg/mL)
MIC [29]: 130 µM (≈ 50 µg/mL)
MFC [30]: 260 µM (≈ 100 µg/mL)
MBC [31]: 260 µM (≈ 100 µg/mL)
MIC [32]: 260 µM (≈ 100 µg/mL)
